# High-throughput results (PubChem BioAssay)
# NS3 helicase inh – inhibitors of Hepatitis C virus NS3 helicase | AID 1800 | inhibition, % at 10.9 µM | hit rate 0.56% among 290,000 | NS3 helicase DNA unwinding, Cy5 molecular beacon fluorescence;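 active = inhibition above the mean of all tested compounds plus 3 SD, set per campaign, cut at about 35% in these data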;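 also: 0% = DMSO wells and 100% = thioflavine S control wells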
#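 Material: hepatitis C virus NS3 helicase domain fragment enzyme; measured by: Cy5 fluorescence, 0 and 60 min reads; control set: DMSO and thioflavine S; incubation: 60 min unwinding reaction at 25 °C after ATP addition; read-out basis: % inhibition from 60/0 min fluorescence ratio, DMSO 0%, thioflavine S 100%; repeats: singlicate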
# MEKK3 PB1 HTS – MEKK3-MEK5 PB1 interaction, increase or decrease. bead-based flow cytometry, Alexa488-MEK5 binding to MEKK3; actives lie on both sides; 0 = blocked by unlabeled MEK5, 100 = vehicle. hit rate 1.4% among 290,000. Q99759. binding response (% of control), % at 10 µM;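 active = binding response more than 3 SD above or below the average of its plate-row segment, actives on both sides; inconclusive = wells at one plate position flagged as instrument error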;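 also: Alexa488 bead fluorescence after subtracting the streptavidin-only scavenger bead signal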
# Target sequence (Q99759 whole entry, looked up): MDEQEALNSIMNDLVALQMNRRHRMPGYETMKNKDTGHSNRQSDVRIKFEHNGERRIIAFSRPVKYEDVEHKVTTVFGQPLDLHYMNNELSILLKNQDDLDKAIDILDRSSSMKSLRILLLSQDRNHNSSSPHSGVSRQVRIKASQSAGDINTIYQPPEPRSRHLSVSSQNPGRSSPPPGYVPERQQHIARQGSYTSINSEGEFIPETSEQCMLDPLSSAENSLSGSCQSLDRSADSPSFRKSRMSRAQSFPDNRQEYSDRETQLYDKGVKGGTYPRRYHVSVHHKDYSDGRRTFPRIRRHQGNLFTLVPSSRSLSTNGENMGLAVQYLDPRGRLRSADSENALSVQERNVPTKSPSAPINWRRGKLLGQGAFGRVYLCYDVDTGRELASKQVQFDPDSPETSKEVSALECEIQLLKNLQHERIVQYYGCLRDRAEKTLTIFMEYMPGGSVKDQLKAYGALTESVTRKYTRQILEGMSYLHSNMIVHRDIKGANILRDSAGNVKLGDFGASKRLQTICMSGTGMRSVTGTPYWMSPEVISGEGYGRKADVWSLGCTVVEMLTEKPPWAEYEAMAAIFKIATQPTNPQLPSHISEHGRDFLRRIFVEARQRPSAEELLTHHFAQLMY
# MEKK2wt PB1 HTS – raises or lowers MEK5 binding to wildtype human MEKK2 PB1 domain | hit rate 1.1% among 290,000 | bead flow cytometry, Alexa488-MEK5 binding to MEKK2 WT; actives lie on both sides | Q9Y2U5 | binding response (% of control), % at 10 µM; in the data active = binding response below about 67% or above about 130%; inconclusive = no clear call, values can overlap the other calls; inactive = in between
# T cruzi repl – blocks replication of Trypanosoma cruzi; T. cruzi beta-gal in NIH3T3, luminescence, 90 h; inhibition, % (concentration not given with the values); hit rate 1.4% among 300,000; AID 1885;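 active = mean inhibition across valid replicates above about 55%, limit read from the data; inconclusive = mean below that limit but half or more replicates reach it; inactive = mean below it, under half of replicates reach it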;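 also: signal also drops with host cell toxicity which is not excluded here; 0% = plate median of DMSO wells and 100% = zero luminescence signal; higher percent means less beta-gal luminescence so fewer parasites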
#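 System: NIH/3T3 fibroblasts plus reporter T. cruzi. Medium: DMEM plus 2% FBS. Probe or stimulus: 5000 reporter trypomastigotes per well. Compound: single 50 nL compound addition per well in DMSO. Incubation: co-culture of at least 90 h after 3 h attachment. Detection: GalScreen β-gal luminescence, detergent lysis, 60 min. Evaluation: parasite load inhibition, %.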
# DNA FID counter – displaces DNA intercalator in HCV helicase counter-screen; DNA fluorescent intercalator displacement, fluorescence; inhibition, % at 7.9 µM; hit rate 0.17% among 290,000; AID 1845; in the data active = inhibition above about 37%;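 also: 0% = vehicle and 100% = reference compound; higher means more ethidium bromide displaced from hairpin DNA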
# MEKK2 mut-MEK5 – signal of MEK5 binding to mutant human MEKK2 PB1 domain. bead flow cytometry, Alexa488-MEK5 binding to MEKK2 mutant. percent response, % at 10 µM. hit rate 0.35% among 290,000. AID 1530; in the data active = percent response above about 24%, passing the limit was not always enough
# MEKK2wt confirm – raises or lowers MEK5 binding to wildtype human MEKK2, retest; bead flow cytometry, Alexa488-MEK5 binding to MEKK2 WT; actives lie on both sides; hit rate 2.4% among 5,900; shares compounds with MEKK3 PB1 HTS; AID 1892; binding response (% of control), % at 10 µM; in the data active = binding response below about 16% or above about 210%; inactive = in between
# MEKK2mut-MEK5 – signal of MEK5 binding to mutant human MEKK2, retest | shares compounds with MEKK3 PB1 HTS | bead flow cytometry, Alexa488-MEK5 binding to MEKK2 mutant | percent response, % at 10 µM | hit rate 2% among 5,900 | AID 1893; in the data active = percent response mostly above about 71%, no sharp cut-off; inactive = mostly below about 38%;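 also: higher means compound restores mutant binding toward wildtype level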
# MEKK3-MEK5 inh – MEKK3-MEK5 PB1 inhibition, single concentration confirmation; shares compounds with MEKK3 PB1 HTS; bead flow cytometry, Alexa488-MEK5 binding to MEKK3; hits give low values; binding response (% of control), % at 10 µM; hit rate 1.8% among 5,900; AID 1894;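 active = binding response below 72% of control, or above a set upper limit, though filed actives all read lower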;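 also: 100% = DMSO only wells and 0% = binding blocked by excess unlabeled MEK5; lower values mean stronger disruption of MEK5 binding to MEKK3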
# Starred values were filed as active, the others as inactive; ? = inconclusive; · = no result shown; ! = not confirmed by another sample; [ ] = remark or other dose. Only some compounds are listed: those with a hit (about 4.1% of all), similar ones and a draw of the others.
SMILES,NS3 helicase inh,MEKK3 PB1 HTS,MEKK2wt PB1 HTS,T cruzi repl,DNA FID counter,MEKK2 mut-MEK5,MEKK2wt confirm,MEKK2mut-MEK5,MEKK3-MEK5 inh
CCOc1cccc(C(=O)Nc2ccc3c(c2)OCCO3)c1,5,26*[inhibitor],38*[inhibitor],-11,-10,-21,102,2,104
O=[N+]([O-])c1ncccc1OCc1ccc(Br)cc1F,1,98,95,-4,1,-5,·,·,·
CCc1ccc(Nc2n[n+](-c3ccccc3)c(/C=C/c3ccccc3)s2)cc1,-65,108,189*,36,-17,25*,178,49,102
N=c1c(S(=O)(=O)c2ccc(Br)cc2)cc2c(=O)n3ccccc3nc2n1C1CCCCC1,-4,94,90,29,12,-9,·,·,·
c1ccc2sc(NC3=NCN(CC4CCCO4)CN3)nc2c1 (stereo not drawn),1,52,69,-6,4,-5,·,·,·
Cc1ccc(NC(=S)N2CCn3cccc3C2c2cccnc2)cc1 (stereo not drawn),-6,97,95,-5,-2,13,·,·,·
Cc1cccc(-c2nc(NCCCN(C)C)c3ccccc3n2)c1,5,105,135*,24,63*,13,112,7,102
O=C(COc1ccc2ccc(=O)oc2c1)N1CC[C@@]2(O)CCCC[C@H]2C1,8,2.0*[inhibitor],1.0*[inhibitor],-6,-16,-24,107,5,113
CCn1c2ccccc2c(=O)c2ccccc21,1,99,101,14,-4,3,·,·,·
COCCNC(=O)C(c1ccccc1)N(C(=O)Cn1nnc2ccccc21)c1cccnc1 (stereo not drawn),-1,108,110,-6,-10,10,·,·,·
Cc1ccc(-c2nn(-c3ccccc3)cc2CSC(=N)N)cc1,-36,113,205*,12,24,52*,141,13,82
Clc1ccc(OCCCNCc2ccccc2)c2ccccc12,-65,117,253*,40,32,28*,161,29,102
Nc1nc(-c2c[nH]c3ccccc23)cs1,-19,83,-7.0*[inhibitor],1,5,69*,83,-3,90
Cc1nc2sccn2c(=O)c1CCN1CCC(=C(c2ccccc2)c2ccc(F)cc2)CC1,-75,120,157*,33,2,13,123,4,101
Cc1ccc(/C=N/NS(=O)(=O)c2ccc([N+](=O)[O-])cc2)o1,5,134*,106,1,-7,1,107,4,101
Cc1noc(C)c1COc1ccc(C(=O)OC(C)C(=O)Nc2ccc(S(=O)(=O)N3CCOCC3)cc2)cc1 (stereo not drawn),-4,152*,105,-3,-6,2,99,-2,104
COc1cccc(C2=NO[C@@H]3C(=O)N(Cc4ccccc4)C(=O)[C@H]23)c1OC,-3,128*,116,3,-10,7,96,-4,98
CN(C)CCCN(C(=O)c1ccc(S(=O)(=O)N(C)C)cc1)c1nc2cc3c(cc2s1)OCO3,-2,101,114,4,11,9,·,·,·
Fc1ccc(C(c2ccc(F)cc2)N2CCN(C/C=C/c3ccccc3)CC2)cc1,-74,113,210*!,36,10,26*!,184,39,110
O=C(Cn1nc(CNc2ccc(Br)cc2)[n+]2c1CCCCC2)c1ccc([N+](=O)[O-])cc1,-80,103,146*,27,29,33,132,19,96
CCOc1ccccc1-n1c(SCC(=O)N2CCCc3ccccc32)nnc1-c1cccnc1,8,132*,104,-8,-30,-1,112,4,105
O=C(c1ccc(Cl)cc1)c1ccc(CN2C(=O)c3ccccc3C2=O)o1,1,2.0*[inhibitor],2.0*[inhibitor],-5,5,-16,103,4,106
CCCC(=O)Nc1sc(-c2ccccc2)c(-c2ccccc2)c1C(=O)O,·,·,·,-14,·,·,·,·,·
COc1ccc(C(=O)N2CCC(c3ccccc3)CC2)c(OC)c1OC,5,134*,123,-17,-31,2,109,0,102
CCc1ccc(NC(=O)CSc2nc3cc(C(=O)OC)ccc3c(=O)n2Cc2ccco2)cc1,7,100,93,0,5,-2,·,·,·
SMILES,NS3 helicase inh,MEKK3 PB1 HTS,MEKK2wt PB1 HTS,T cruzi repl,DNA FID counter,MEKK2 mut-MEK5,MEKK2wt confirm,MEKK2mut-MEK5,MEKK3-MEK5 inh
O=C(c1cccs1)N1CCC(c2nc3c(nnn3Cc3c(Cl)cccc3Cl)c(=O)[nH]2)CC1,2,100,95,-4,-38,-2,·,·,·
O=C(COc1ccccc1)NCc1nnc2c3ccccc3c(-c3ccccc3)nn12,-11,149*,108,14,-32,0,107,6,105
Cc1nc(Nc2cnc(/C=C/c3cc(C(=O)Nc4cccc(C(F)(F)F)c4)ccc3C)cn2)cc(N2CCNCC2)n1,-89,47*[inhibitor],136,45,15,10,128,15,43*
COC(=O)c1c(NC(=O)/C=C/c2ccco2)sc2c1CCC2,7,134*,104,10,3,2,96,-4,100
Cc1c(C(=O)N2CCCCC2)c(S(=O)(=O)N(C)Cc2ccco2)c(C)n1C,2,102,102,-5,-21,3,·,·,·
C/C(N)=C(/C#N)C(=O)COC(=O)c1ccncc1,7,135*,113,-3,-1,6,104,2,104
N#CCC(=O)N/N=C/c1ccc(Cl)cc1,3,106,99,-6,-4,-3,·,·,·
COc1ccc(/C=C2\SC(=S)N(C(Cc3ccccc3)C(=O)O)C2=O)cc1 (stereo not drawn),35,99,101,-10,12,-5,·,·,·
CN(CCCS(=O)(=O)[O-])c1ccc(/C=C/c2ccc3ccccc3[n+]2C)cc1,-3,106,103,-12,-20,-2,·,·,·
CSc1ccccc1NC(=O)CSc1n[nH]c(C)c1[N+](=O)[O-],2,101,97,-14,8,2,·,·,·
